Laboratory results reported in article PMC6923798 (Bioorganic chemistry, 2018).
Like-named read-outs stand apart in the source and are kept apart here.

Key:
[1] = system: K-562; experiment: MTT anti-proliferative assay; assay type: cell-based, human; settings: read-out: IC50 ± SD, K-562
[2] = system: Jurkat; experiment: MTT anti-proliferative assay; assay type: cell-based, human; settings: read-out: IC50 ± SD, Jurkat
[3] = system: KG-1a; experiment: MTT anti-proliferative assay; assay type: cell-based, human; settings: read-out: IC50 ± SD, KG-1a
[4] = system: STAT3; experiment: STAT3 activation assay; assay type: cell-based, human; settings: K-562 cells, 10 μM, 24 h, nuclear extracts
Outline: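 K562 cells seeded overnight in 10 cm plates, then given vehicle, test compound (10 μM) or WP1066 (positive control) for 24 h. Nuclear fractions extracted by kit. STAT3 activation measured in nuclear extracts by TransAM STAT3 ELISA per manufacturer. Mean ± SD of three independent experiments, each in triplicate.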

[5] = target: c-Src (Homo sapiens, UniProt P12931); experiment: Src kinase assay; assay type: biochemical
Chain of c-Src (P12931 whole entry): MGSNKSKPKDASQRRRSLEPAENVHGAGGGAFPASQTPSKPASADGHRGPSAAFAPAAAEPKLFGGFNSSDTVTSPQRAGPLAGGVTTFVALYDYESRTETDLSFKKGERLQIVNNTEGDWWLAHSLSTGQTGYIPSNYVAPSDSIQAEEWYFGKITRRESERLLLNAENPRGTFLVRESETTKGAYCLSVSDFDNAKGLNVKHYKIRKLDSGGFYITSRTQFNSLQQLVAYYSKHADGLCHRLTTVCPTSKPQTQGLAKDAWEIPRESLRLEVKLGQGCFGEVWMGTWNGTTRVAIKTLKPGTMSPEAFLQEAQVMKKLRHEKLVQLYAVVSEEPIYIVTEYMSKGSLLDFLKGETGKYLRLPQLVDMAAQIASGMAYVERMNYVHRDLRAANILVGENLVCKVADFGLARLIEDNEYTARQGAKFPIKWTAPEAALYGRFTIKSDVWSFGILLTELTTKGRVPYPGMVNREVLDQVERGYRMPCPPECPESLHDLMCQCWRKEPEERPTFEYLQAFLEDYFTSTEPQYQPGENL

[6] = system: IL-6; experiment: IL-6 ELISA in K-562 cells; assay type: cell-based, human; settings: Homo sapiens, K562, 24 h, read-out: IL-6 protein levels (% of control)
Outline: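 K-562 cells exposed 24 h to vehicle (DMSO), test compound at 10 μM or dexamethasone (positive control). IL-6 secreted into cell-free supernatant quantified by human IL-6 ELISA kit. Expressed as % of vehicle control, mean ± SD of three independent experiments, each in triplicate. Time course: in 12-well plates, medium changed when compound (10 μM) added, and media sampled at 0, 1, 4, 8, 12, 24, 48 h.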

[7] = target: EGFR (Homo sapiens, UniProt P00533); experiment: EGFR kinase assay; assay type: biochemical
Chain of EGFR (P00533 25-1210): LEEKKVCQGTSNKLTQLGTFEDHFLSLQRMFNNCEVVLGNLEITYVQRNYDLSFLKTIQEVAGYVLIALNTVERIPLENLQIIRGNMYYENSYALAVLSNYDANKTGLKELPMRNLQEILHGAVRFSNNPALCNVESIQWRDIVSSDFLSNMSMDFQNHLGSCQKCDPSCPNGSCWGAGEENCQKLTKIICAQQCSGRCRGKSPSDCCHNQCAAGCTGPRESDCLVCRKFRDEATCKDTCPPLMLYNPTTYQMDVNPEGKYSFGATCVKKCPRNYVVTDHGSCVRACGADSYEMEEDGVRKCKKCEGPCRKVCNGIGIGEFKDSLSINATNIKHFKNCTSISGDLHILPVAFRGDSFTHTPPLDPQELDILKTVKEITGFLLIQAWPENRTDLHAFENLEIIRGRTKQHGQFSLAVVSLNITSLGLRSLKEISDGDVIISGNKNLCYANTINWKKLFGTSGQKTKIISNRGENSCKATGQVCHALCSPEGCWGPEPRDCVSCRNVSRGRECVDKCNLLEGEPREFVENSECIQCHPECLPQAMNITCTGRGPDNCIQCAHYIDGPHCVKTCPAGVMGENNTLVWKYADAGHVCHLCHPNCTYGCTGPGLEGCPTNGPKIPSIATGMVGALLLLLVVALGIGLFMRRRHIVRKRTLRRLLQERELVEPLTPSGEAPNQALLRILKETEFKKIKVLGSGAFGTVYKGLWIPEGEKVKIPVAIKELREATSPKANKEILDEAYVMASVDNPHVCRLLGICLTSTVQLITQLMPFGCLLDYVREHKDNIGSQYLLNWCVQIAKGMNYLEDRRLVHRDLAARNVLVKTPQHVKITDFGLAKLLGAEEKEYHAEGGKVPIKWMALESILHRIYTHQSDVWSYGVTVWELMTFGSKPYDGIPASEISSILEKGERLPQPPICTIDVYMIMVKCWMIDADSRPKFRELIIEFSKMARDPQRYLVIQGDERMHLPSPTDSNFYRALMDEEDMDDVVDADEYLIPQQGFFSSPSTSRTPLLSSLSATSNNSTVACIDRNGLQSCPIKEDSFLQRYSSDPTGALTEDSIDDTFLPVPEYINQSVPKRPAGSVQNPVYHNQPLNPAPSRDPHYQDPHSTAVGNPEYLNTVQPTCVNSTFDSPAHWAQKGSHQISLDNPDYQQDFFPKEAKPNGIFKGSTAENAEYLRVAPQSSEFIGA

[8] = system: SR cell line; experiment: NCI in vitro one dose anticancer assay; assay type: cell-based; settings: Homo sapiens, 48 h, read-out: % growth inhibition
Outline: (§1)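 NCI protocol. Test compound added once at 10−5 M to ~60 human tumour lines from nine subpanels. Incubated 48 h at 37 °C, 5% CO2, 95% air, 100% relative humidity. Endpoint by sulforhodamine B protein staining with spectrophotometric absorbance. Growth of treated cells reported as percent of untreated cells.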

[9] = system: RPMI-8226 cell line; experiment: NCI in vitro one dose anticancer assay; assay type: cell-based; settings: Homo sapiens, RPMI-8226, 48 h, read-out: % growth inhibition
Outline: as §1

[10] = read-out: Src (IC50 μM), PGT substrate, ATP 50 μM
[11] = read-out: EGFR (IC50 μM), PGT substrate, ATP 50 μM

SMILES | IC50 ([1]; MTT, 24 h treatment) | IC50 ([2]; MTT, 24 h treatment) | IC50 ([1]; Homo sapiens, K562, 24 h) | IC50 [5] | IC50 ([2]; Homo sapiens, Jurkat, 24 h) | IC50 [7] | IC50 [5, 10] | IC50 [7, 11] | IC50 ([3]; MTT, 24 h treatment) | inhibition of STAT3 activation [4] | activity at 10 µM [6] | IC50 ([3]; Homo sapiens, KG-1a, 24 h) | inhibition at 10 µM [8] | inhibition at 10 µM [9]
N.N.[Cl][Pt][Cl] [Cisplatin, reference compound] | 3.21 ± 0.45 µM | 15.1 ± 1.35 µM |  |  |  |  |  |  | 12.2 ± 3.41 µM |  |  |  |  | 
O=C(CSc1nnc(-c2ccccc2)o1)Nc1ccc(C(=O)C=Cc2ccc(Cl)cc2)cc1 [Compound 8b, N-(4-(3-(4-Chlorophenyl)acryloyl)phenyl)-2-((5-phenyl-1,3,4-oxadiazol-2-yl)thio)acetamide] |  |  | 75.4 ± 4.61 µM | 44.1 ± 3.5 µM | 78.7 ± 2.13 µM | 35.1 ± 1.36 µM |  |  |  | moderate activities | 30 to 75% | 82.2 ± 4.56 µM |  | 
COc1ccc(C=CC(=O)c2ccc(NC(=O)CSc3nnc(-c4ccccc4)o3)cc2)cc1OC [Compound 8c, N-(4-(3-(3,4-Dimethoxyphenyl)acryloyl)phenyl)-2-((5-phenyl-1,3,4-oxadiazol-2-yl)thio)acetamide] |  |  | 69.5 ± 5.15 µM | 57.3 ± 2.4 µM | 75.2 ± 1.25 µM | 64.3 ± 3.56 µM |  |  |  |  | 82 to 98% | 95.2 ± 3.88 µM |  | 
COc1cc(C=CC(=O)c2ccc(NC(=O)CSc3nnc(-c4ccccc4)o3)cc2)cc(OC)c1OC [Compound 8d, N-(4-(3-(3.4.5-Trimethoxyphenyl)acryloyl)phenyl)-2-((5-phenyl-1,3,4-oxadiazol-2-yl)thio)acetamide] | 22.8 ± 1.32 µM | 28.3 ± 0.62 µM |  |  |  |  | 13.4 ± 1.6 µM | 11.2 ± 1.25 µM | 31.3 ± 1.05 µM |  |  |  |  | 
COc1ccc(C=CC(=O)c2ccc(NC(=O)CSc3nnc(-c4ccc(Cl)cc4)o3)cc2)cc1OC [Compound 8h, 2-(5-(4-Chlorophenyl)-1,3,4-oxadiazol-2-ylthio)-N-(4-(3-(3,4-dimethoxy-phenyl)acryloyl)phenyl)acetamide] |  |  | 72.1 ± 3.32 µM | 41.4 ± 4.5 µM | 78.1 ± 2.1 µM | 30.2 ± 2.35 µM |  |  |  |  |  | 84.6 ± 5.21 µM |  | 
COc1cc(C=CC(=O)c2ccc(NC(=O)CSc3nnc(-c4ccc(Cl)cc4)o3)cc2)cc(OC)c1OC [Compound 8i, 2-(5-(4-Chlorophenyl)-1,3,4-oxadiazol-2-ylthio)-N-(4-(3-(3,4,5-trimethoxyphenyl)acryloyl)phenyl)acetamide] |  |  | 55.3 ± 4.89 µM | 43.7 ± 3.5 µM | 62.6 ± 1.37 µM | 29.3 ± 3.65 µM |  |  |  |  |  | 79 ± 3.02 µM |  | 
COc1ccc(-c2nnc(SCC(=O)Nc3ccc(C(=O)C=Cc4ccccc4)cc3)o2)cc1 [Compound 8j, 2-(5-(4-Methoxyphenyl)-1,3,4-oxadiazol-2-ylthio)-N-(4-(3-phenylacryloyl)phenyl)acetamide] |  |  | 22.6 ± 2.34 µM | 25.3 ± 1.56 µM | 31.1 ± 0.46 µM | 11.5 ± 1.24 µM |  |  |  |  |  | 25.2 ± 0.48 µM |  | 31.3 to 144%
COc1ccc(-c2nnc(SCC(=O)Nc3ccc(C(=O)C=Cc4ccc(OC)c(OC)c4)cc3)o2)cc1 [Compound 8m] | 23.1 ± 0.28 µM | 28.4 ± 0.85 µM |  |  |  |  | 12.5 ± 0.3 µM | 10.2 ± 0.36 µM | 31.5 ± 0.42 µM |  |  |  |  | 
COc1ccc(C=CC(=O)c2ccc(NC(=O)CSc3nnc(-c4ccc(OC)c(OC)c4)o3)cc2)cc1 [Compound 8q, 2-((5-(3,4-Dimethoxyphenyl)-1,3,4-oxadiazol-2-yl)thio)-N-(4-(3-(4-methoxyphenyl)acryloyl)phenyl)acetamide] |  |  | 40.2 ± 2.82 µM | 29.5 ± 1.23 µM | 31.9 ± 1.3 µM | 11.4 ± 1.54 µM |  |  |  | moderate activities | 30 to 75% | 45.3 ± 2.31 µM |  | 
COc1ccc(C=CC(=O)c2ccc(NC(=O)CSc3nnc(-c4ccc(OC)c(OC)c4)o3)cc2)cc1OC [Compound 8r, 2-((5-(3,4-Dimethoxyphenyl)-1,3,4-oxadiazol-2-yl)thio)-N-(4-(3-(3,4-di-methoxyphenyl)acryloyl)phenyl)acetamide] |  |  | > 100 µM | 76.2 ± 3.65 µM | > 100 µM | 63.3 ± 2.36 µM |  |  |  |  | 82 to 98% | 93.1 ± 1.14 µM |  | 
COc1ccc(C=CC(=O)c2ccc(NC(=O)CSc3nnc(-c4cc(OC)c(OC)c(OC)c4)o3)cc2)cc1OC [Compound 8w, N-(4-(3-(3,4-Dimethoxyphenyl)acryloyl)phenyl)-2-((5-(3,4,5-trimethoxyphenyl)-1,3,4-oxadiazol-2-yl)thio)acetamide] |  |  | 90.3 ± 2.91 µM | 60.3 ± 2.5 µM | > 100 µM | 48.3 ± 2.36 µM |  |  |  |  | 82 to 98% | > 100 µM |  | 
COc1cc(C=CC(=O)c2ccc(NC(=O)CSc3nnc(-c4cc(OC)c(OC)c(OC)c4)o3)cc2)cc(OC)c1OC [Compound 8x, 2-((5-(3,4,5-Trimethoxyphenyl)-1,3,4-oxadiazol-2-yl)thio)-N-(4-(3-(3,4,5-trimethoxyphenyl)acryloyl)phenyl)acetamide] |  |  | 62.1 ± 3.07 µM | 35.1 ± 3.26 µM | 69.17 ± 0.15 µM | 20.5 ± 1.35 µM |  |  |  | moderate activities | 30 to 75% | 71.5 ± 1.18 µM | 32.9 to 160% | 31.3 to 144%

Further molecules by falling IC50 ([1]; Homo sapiens, K562, 24 h), results first:

IC50 ([1]; MTT, 24 h treatment) | IC50 ([2]; MTT, 24 h treatment) | IC50 ([1]; Homo sapiens, K562, 24 h) | IC50 [5] | IC50 ([2]; Homo sapiens, Jurkat, 24 h) | IC50 [7] | IC50 [5, 10] | IC50 [7, 11] | SMILES | IC50 ([3]; MTT, 24 h treatment) | inhibition of STAT3 activation [4] | activity at 10 µM [6] | IC50 ([3]; Homo sapiens, KG-1a, 24 h) | inhibition at 10 µM [8] | inhibition at 10 µM [9]
 |  | 93.3 ± 5.21 µM | 74.4 ± 3.6 µM | > 100 µM | 59.4 ± 5.63 µM |  |  | O=C(CSc1nnc(-c2ccc(Cl)cc2)o1)Nc1ccc(C(=O)C=Cc2ccccc2)cc1 [Compound 8e, 2-((5-(4-Chlorophenyl)-1,3,4-oxadiazol-2-yl)thio)-N-(4-cinnamoylphenyl)acetamide] |  |  | 82 to 98% | > 100 µM | 32.9 to 160% | 31.3 to 144%
 |  | 84.2 ± 4.36 µM | 53.1 ± 5.6 µM | > 100 µM | 55.4 ± 4.35 µM |  |  | COc1cc(-c2nnc(SCC(=O)Nc3ccc(C(=O)C=Cc4ccc(Cl)cc4)cc3)o2)cc(OC)c1OC [Compound 8u, N-(4-(3-(4-Chlorophenyl)acryloyl)phenyl)-2-((5-(3,4,5-trimethoxy-phenyl)-1,3,4-oxadiazol-2-yl)thio)acetamide] |  |  | 82 to 98% | 95.7 ± 2.48 µM |  | 
 |  | 82.3 ± 3.08 µM | 50.3 ± 3.5 µM | 88.6 ± 1.35 µM | 64.7 ± 3.65 µM |  |  | O=C(CSc1nnc(-c2ccc(Cl)cc2)o1)Nc1ccc(C(=O)C=Cc2ccc(Cl)cc2)cc1 [Compound 8f, 2-((5-(4-Chlorophenyl)-1,3,4-oxadiazol-2-yl)thio)-N-(4-(3-(4-chloro-phenyl)acryloyl)phenyl)acetamide] |  |  | 82 to 98% | 91.5 ± 4.15 µM |  | 
 |  | 73.2 ± 3.72 µM | 40.2 ± 1.34 µM | 76.4 ± 1.31 µM | 22.3 ± 2.35 µM |  |  | COc1cc(-c2nnc(SCC(=O)Nc3ccc(C(=O)C=Cc4ccccc4)cc3)o2)cc(OC)c1OC [Compound 8t, N-(4-Cinnamoylphenyl)-2-((5-(3,4,5-trimethoxyphenyl)-1,3,4-oxadiazol-2-yl)thio)acetamide] |  |  | 30 to 75% | 84.6 ± 1.28 µM |  | 
 |  | 58.4 ± 3.75 µM | 33.6 ± 2.35 µM | 62.7 ± 2.71 µM | 18.3 ± 2.35 µM |  |  | COc1ccc(-c2nnc(SCC(=O)Nc3ccc(C(=O)C=Cc4ccc(Cl)cc4)cc3)o2)cc1 [Compound 8k, 2-(5-(4-Methoxyphenyl)-1,3,4-oxadiazol-2-ylthio)-N-(4-(3-(4-chloro-phenyl)acryloyl)phenyl)acetamide] |  |  |  | 71.1 ± 1.22 µM |  | 
 |  | 58.4 ± 5.45 µM | 51.2 ± 5.6 µM | 94.1 ± 5.31 µM | 71.1 ± 3.25 µM |  |  | COc1ccc(-c2nnc(SCC(=O)Nc3ccc(C(=O)C=Cc4ccccc4)cc3)o2)cc1OC [Compound 8o, N-(4-Cinnamoylphenyl)-2-((5-(3,4-dimethoxyphenyl)-1,3,4-oxadiazol-2-yl)thio)acetamide] |  |  | 82 to 98% | 65.6 ± 2.31 µM |  | 
 |  | 35.2 ± 2.05 µM | 25 ± 3.46 µM | 33.3 ± 1.22 µM | 12.3 ± 1.35 µM |  |  | COc1ccc(/C=C/C(=O)c2ccc(NC(=O)CSc3nnc(-c4ccc(OC)cc4)o3)cc2)cc1 [Compound 8l, 2-(5-(4-Methoxyphenyl)-1,3,4-oxadiazol-2-ylthio)-N-(4-((E)-3-(4-methoxyphenyl)acryloyl)phenyl)acetamide] |  |  |  | 38.3 ± 2.45 µM |  | 
 |  | 13.1 ± 1.65 µM | 22.1 ± 2.15 µM | 41.2 ± 0.91 µM | 12.7 ± 1.25 µM |  |  | COc1ccc(C=CC(=O)c2ccc(NC(=O)CSc3nnc(-c4ccc(Cl)cc4)o3)cc2)cc1 [Compound 8g, 2-(5-(4-Chlorophenyl)-1,3,4-oxadiazol-2-ylthio)-N-(4-(3-(4-methoxy-phenyl)acryloyl)phenyl)acetamide] |  |  |  | 55.6 ± 1.34 µM |  | 
